The values that follow come from ChEMBL document CHEMBL4513216, “Probing the Open Global Health Chemical Diversity Library for Multistage-Active Starting Points for Next-Generation Antimalarials” (ACS Infect Dis, 2020).

This data set in a line: Toxicity liver stage against HepG2, at 10uM. Format: cell-based. On the set-up: test concentration 10 uM, cell line HepG2-A16-CD81EGFP. As to conditions: human, HepG2-A16-CD81EGFP cells; read-out: INHIBITION
An outline of the steps: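 Uninfected HepG2-A16-CD81EGFP cells, 3 × 10^3 per well, 1536-well, plated on prespotted compound at 10 μM final, parasite-free screening media added to match infected plates; puromycin 10 μM positive, DMSO 0.5% negative; run in parallel with 48 h PbLuc assay at 37 °C, 5% CO2; viability by CellTiter-Glo luminescence, normalized to controls.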
`CN(C)[C@@H]1CCN(c2ncc(F)cn2)[C@H]1Cc1ccccc1`: the cytotoxicity at 10 µM was -1.65%.

For the compound `Cn1nc(C2CCN(C(=O)Cc3cccc(F)c3)CC2)c2cccnc21`, the cytotoxicity at 10 µM was -0.439%.

Consider `NC(=O)c1cc(C2CCCN(CCCOc3ccc(F)cc3)C2)n[nH]1` (stereo not given), for which the cytotoxicity at 10 µM is -16.4%.

Turning to `CCCOc1cccc(C(=O)Oc2cc(=O)n3cccc(C)c3n2)c1`, the cytotoxicity at 10 µM worked out at 12.1%.

For `O=C(Cn1ccc(=O)[nH]c1=O)NCc1cccnc1OCC(F)(F)F`, the cytotoxicity at 10 µM is -5.88%.

Take `c1ccc(-c2nc(CN3CCOC(Cn4cccn4)C3)no2)cc1` (stereo not given): the cytotoxicity at 10 µM amounted to 10.1%.

In the case of `CSc1ccccc1C(=O)NCCCN1CCc2ccccc2C1`, the cytotoxicity at 10 µM was -15.6%.

`CCS(=O)(=O)N1CCCC(c2nccn2Cc2ccccn2)C1` (stereo not given): the cytotoxicity at 10 µM was -10.5%.

`Cc1ccc2c(c1)[C@@H](CC(=O)N1CCN(C)CC1)CCO2`: the cytotoxicity at 10 µM was -11.1%.

As to `COCCC(=O)N1CCC2(CCN(Cc3ccc(C)cc3)CC2)C1`, the cytotoxicity at 10 µM was -74.4%.

For `CC(C)c1nccn1C1CCCN(C(=O)c2nccnc2N)C1` (stereo not given), the cytotoxicity at 10 µM was determined as 0.0264%.

In the case of `CC(C)c1nccn1C(C)C(=O)NC1Cc2ccccc2C1` (stereo not given), the cytotoxicity at 10 µM was -5.03%.

As for `CC(C)c1n[nH]c(C2CN(Cc3nnc(C4CC4)n3C)CCO2)n1` (stereo not given), the cytotoxicity at 10 µM was -10.3%.

For `CC(=O)N1CCn2cc(CNC(=O)c3cccn3C)nc2C1`, the cytotoxicity at 10 µM amounted to 1.88%.

With `CCOCCC(=O)N1CCCC(CO)(CC2CC2)C1` (stereo not given), the cytotoxicity at 10 µM worked out at 7.58%.

For `O=C(NCCn1ccnc1)c1ccn(-c2cccc(F)c2)n1`, the cytotoxicity at 10 µM is -5.28%.

Consider `CNc1cc(N2CCCC2CNCc2cnc(C)cn2)ncn1` (stereo not given), for which the cytotoxicity at 10 µM was -4.51%.

Turning to `CC(c1ncc(C(C)(C)C)o1)N1CCN(c2ccncc2)CC1` (stereo not given), the cytotoxicity at 10 µM worked out at 18.5%.

As to `CC(=O)Nc1nc(C(=O)N2CCCC2Cn2cc(C)cn2)cs1` (stereo not given), the cytotoxicity at 10 µM amounted to 7.07%.

In the case of `C/C=C(\C)CN1CCCn2nc(CNC(=O)C3CCC3)cc2C1`, the cytotoxicity at 10 µM came out at 4.92%.

Regarding `O=c1cc(CN(CCO)C2CC2)nc2ccc(Cl)cn12`, the cytotoxicity at 10 µM was 14.7%.

Take `O=C(c1ccn(-c2ccccc2Cl)n1)N1CCCSCC1`: the cytotoxicity at 10 µM was 4.22%.

Take `O=C(O)CSc1nccc(-c2ccc3c(c2)OCO3)n1`: the cytotoxicity at 10 µM was -3.61%.

Take `CN(C)C(=O)C1CN(c2ccncn2)CCN(C2CCOCC2)C1` (stereo not given): the cytotoxicity at 10 µM was -0.621%.

On to `COCCNC(=O)CN1CCC(N2CCN(C)C2=O)CC1`, for which the cytotoxicity at 10 µM is 0.621%.

For `O=C(c1cccs1)N1CC[C@@H]2[C@H]1CCC(=O)N2c1ccccc1`, the cytotoxicity at 10 µM was -97.5%.

As to `COc1cc(N2CC[C@@H]3O[C@@H](C(=O)NC(C)C)C[C@@H]32)ncn1`, the cytotoxicity at 10 µM was 7.66%.

In the case of `O=C1CN(C(=O)c2cc(Cl)ccc2F)c2ccncc2N1`, the cytotoxicity at 10 µM turned out to be 5.92%.

Take `CN1CCN(Cc2ccccc2Oc2nccc3occc23)CC1`: the cytotoxicity at 10 µM is 5.83%.

Consider `CCN(C)c1ccc(CNC(=O)c2cc(C(N)=O)cs2)cc1F`, for which the cytotoxicity at 10 µM was determined as 6.36%.

Regarding `OC(CN1CCC(c2ccn[nH]2)CC1)c1cccc(C(F)(F)F)c1` (stereo not given), the cytotoxicity at 10 µM was -12.1%.

As for `CCc1nc(Cn2c(=O)n(CC)c3ccccc32)no1`, the cytotoxicity at 10 µM is -43.9%.

Regarding `Cc1ccsc1C(=O)N1CCCn2c(nc(CN(C)C)cc2=O)C1`, the cytotoxicity at 10 µM is -0.385%.

In the case of `O=C(CN1CCCC1c1noc(C2CC2)n1)N1CCc2ccccc21` (stereo not given), the cytotoxicity at 10 µM was -5.86%.

Regarding `COc1cc(CNC(=O)N2CCCC2c2cc(C)no2)ccn1` (stereo not given), the cytotoxicity at 10 µM turned out to be 1.95%.

With `CCN(CCC(=O)NC1CC1)Cc1ccc(Cl)s1`, the cytotoxicity at 10 µM was determined as 3.88%.

For `CC(Cc1ccco1)NC(=O)Nc1ccc(S(C)(=O)=O)nc1` (stereo not given), the cytotoxicity at 10 µM was found to be 3.95%.

Turning to `Cc1nonc1CN(C)c1nc(-c2ccco2)nc2c1CCN(C)CC2`, the cytotoxicity at 10 µM was -0.274%.

`CCOC(=O)C1CCCN(Cc2c[nH]nc2-c2cc3ccccc3o2)C1` (stereo not given): the cytotoxicity at 10 µM is 3.16%.

Turning to `Cc1occc1C(=O)N1CCC2(CCCN(c3ncc(F)cn3)C2)C1` (stereo not given), the cytotoxicity at 10 µM was -102%.
